This is an account of results in ChEMBL document CHEMBL1125862, “(1S)-1-(aminomethyl)-2-(arylacetyl)-1,2,3,4-tetrahydroisoquinoline and heterocycle-condensed tetrahydropyridine derivatives: members of a novel class of very potent kappa opioid analgesics” (J Med Chem, 1991).

Where only a bound is given, the exact number is not on record here.

Experiment [1] has as its system Mus musculus. Put plainly: In vivo antinociceptive activity using mouse tail flick test, subcutaneous administration. It is filed as functional. On the technique in general: Thermal pain tests record how soon the animal reacts.
In experiment [2] the test system is Mus musculus. Put plainly: Phenyl-p-benzoquinone-induced abdominal constriction after subcutaneous administration in mouse (in vivo). The experiment is classed as functional, Abdomen. The procedure, abridged:
(§1)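 Mice given test agent subcutaneously, with 10 animals per dose, then challenged with phenyl-p-benzoquinone. Abdominal constrictions counted over an 8-min observation period. Percentage inhibition calculated as 1 − (T/C) × 100, with T the treated-group mean and C the control-group mean count.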

Experiment [3] deals with Mus musculus. Put plainly: In vivo antinociceptive activity in mouse tail flick test following p.o. administration. The experiment is classed as functional.
For experiment [4], the target named is Kappa-type opioid receptor (Cavia porcellus, UniProt P41144). Put plainly: Displacement of [3H]-BRL 52537 from opioid receptor kappa site in guinea pig. Background: Loss of bound radioactivity is the signal in a displacement assay; it reports binding, not function.
For experiment [5], the target named is Mu-type opioid receptor (Cavia porcellus, UniProt P97266). Put plainly: Affinity for opioid receptor mu sites.
Experiment [6] concerns Mus musculus. Put plainly: Concentration required for 50% inhibition of abdominal constrictions by phenyl-p-benzoquinone-induced abdominal constriction given sc in mouse. The experiment is classed as functional, Abdomen. The procedure, abridged: as §1
[7] abbreviates: Mus musculus, Tail, sc, read-out: ED50.
The mark [8] stands for this setting: Mus musculus, Abdomen, sc, read-out: ED50.
The mark [9] stands for this setting: Mus musculus, Tail, po, read-out: ED50.

Sequence of Mu-type opioid receptor (P97266 whole entry): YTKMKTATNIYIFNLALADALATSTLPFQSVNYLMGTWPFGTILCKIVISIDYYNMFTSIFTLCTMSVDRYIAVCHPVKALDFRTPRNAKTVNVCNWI
Sequence of Kappa-type opioid receptor (P41144 whole entry): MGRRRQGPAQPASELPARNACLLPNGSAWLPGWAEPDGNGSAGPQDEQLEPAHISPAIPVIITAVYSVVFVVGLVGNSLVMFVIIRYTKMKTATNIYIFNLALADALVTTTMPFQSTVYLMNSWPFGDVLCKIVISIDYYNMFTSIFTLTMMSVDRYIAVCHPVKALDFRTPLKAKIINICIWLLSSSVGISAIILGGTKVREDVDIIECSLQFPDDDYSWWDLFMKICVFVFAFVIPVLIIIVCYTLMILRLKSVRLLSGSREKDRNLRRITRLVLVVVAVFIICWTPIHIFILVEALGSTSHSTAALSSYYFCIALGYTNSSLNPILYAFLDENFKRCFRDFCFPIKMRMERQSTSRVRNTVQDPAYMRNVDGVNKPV

`O=C(Cc1ccc(Cl)c(Cl)c1)N1CCc2ccccc2C1CN1CCCC1.O=C(O)C(O)C(O)C(=O)O` (stereo not drawn): the values for the ED50 in experiment [1], in experiment [2] and in experiment [3] were 0.02 µM/kg, 0.017 µM/kg and 0.544 µM/kg, respectively.

On to `O=C(Cc1ccc(C(F)(F)F)cc1)N1CCc2sccc2C1CN1CCCCC1` (stereo not drawn), for which the ED50 in experiment [1] (setting [7]) came to 0.125 µmol/kg; in experiment [2] (setting [8]), 0.024 µmol/kg; in experiment [3] (setting [9]), 4.65 µmol/kg. Besides, the Ki (in general, the equilibrium dissociation constant of an inhibitor or competing ligand from its target) stood at 0.0006 µM in experiment [4] and 0.42 µM in experiment [5].

Take `O=C(Cc1ccc(Cl)c(Cl)c1)N1CCc2c([nH]c3ccccc23)C1CN1CCCC1` (stereo not drawn): in experiment [1] (setting [7]), the ED50 was greater than 20 µmol/kg. The inhibition constant Ki in experiment [4] was greater than 0.1 µM; in experiment [5] it was greater than 1 µM.

`O=C(Cc1ccc(Cl)c(Cl)c1)N1CCc2[nH]c3ccccc3c2C1CN1CCCC1` (stereo not drawn): in experiment [1] (setting [7]), the ED50 was greater than 20 µmol/kg. The inhibition constant (Ki) in experiment [4] was 0.1 µM; in experiment [5], greater than 1 µM.

As for `O=C(Cc1ccc(C(F)(F)F)cc1)N1CCCC[C@H]1CN1CCCC1`, the ED50 in experiment [1] (setting [7]) stood at 0.0373 µmol/kg; in experiment [2] (setting [8]), 0.099 µmol/kg; in experiment [3] (setting [9]), 3.29 µmol/kg. Moreover, the figures for the Ki in experiment [4] and in experiment [5] were 0.00064 µM and 2.34 µM, respectively.

Regarding `O=C(Cc1ccc(Cl)c(Cl)c1)N1CCc2ccccc2C1CN1CCCC1` (stereo not drawn), the values for the ED50 in experiment [1] (setting [7]), in experiment [2] (setting [8]) and in experiment [3] (setting [9]) were 0.036 µmol/kg, 0.025 µmol/kg and 0.626 µmol/kg, respectively.

`O=C(Cc1ccc(Cl)c(Cl)c1)N1CCCC[C@H]1CN1CCCC1`: the ED50 in experiment [1] (setting [7]) was determined as 0.135 µmol/kg; in experiment [2] (setting [8]), 0.056 µmol/kg; in experiment [3] (setting [9]) it was 2.49 µmol/kg. Further, the Ki in experiment [4] was 0.00031 µM.

Take `O=C(Cc1ccc(Cl)c(Cl)c1)N1CCc2ccccc2C1CN1CCCCCC1` (stereo not drawn): the ED50 in experiment [1] (setting [7]) was 0.267 µmol/kg; in experiment [2] (setting [8]), 0.083 µmol/kg.

`O=C(Cc1ccc(Cl)c(Cl)c1)N1CCc2sccc2C1CN1CCCCC1` (stereo not drawn): the ED50 in experiment [1] (setting [7]) amounted to 0.096 µmol/kg; in experiment [2] (setting [8]) it was 0.024 µmol/kg; in experiment [3] (setting [9]) it was 2.75 µmol/kg. Besides, the Ki in experiment [4] turned out to be 0.00047 µM; in experiment [5], 0.445 µM.

`O=C(Cc1ccc(Cl)c(Cl)c1)N1CCc2ccsc2C1CN1CCCC1` (stereo not drawn): the ED50 is 0.073 µmol/kg in experiment [1] (setting [7]) and 1.59 µmol/kg in experiment [3] (setting [9]). For the same compound, the inhibition constant (Ki) in experiment [4] was 0.00046 µM; in experiment [5], 0.047 µM.

`O=C(Cc1ccc(Cl)c(Cl)c1)N1Cc2ccccc2CC1CN1CCCC1` (stereo not drawn): in experiment [1] (setting [7]), the ED50 was determined as 8.23 µmol/kg.

Turning to `O=C(Cc1ccc(Cl)c(Cl)c1)N1CCc2sccc2C1CN1CCCC1` (stereo not drawn), the results for the ED50 in experiment [1] (setting [7]) and in experiment [3] (setting [9]) were 0.018 µmol/kg and 0.945 µmol/kg, respectively. Also, the figures for the Ki in experiment [4] and in experiment [5] were 0.00022 µM and 0.0472 µM, respectively.

Consider `O=C(Cc1ccc(Cl)c(Cl)c1)N1c2ccccc2CCC1CN1CCCC1` (stereo not drawn), for which the ED50 in experiment [1] (setting [7]) is greater than 20 µmol/kg.

As for `O=C(Cc1ccc(Cl)c(Cl)c1)N1CCc2ccccc2C1CN1CCC1` (stereo not drawn), in experiment [1] (setting [7]), the ED50 came to 23.2 µmol/kg.

As for `CN(C)CC1c2ccccc2CCN1C(=O)Cc1ccc(Cl)c(Cl)c1.Cl` (racemic), the values for the ED50 in experiment [1] (setting [7]), in experiment [3] (setting [9]) and in experiment [6] were 0.099 µmol/kg, 2.88 µmol/kg and 0.127 µM/kg, respectively.

Regarding `O=C(Cc1ccc([N+](=O)[O-])cc1)N1CCc2ccccc2C1CN1CCCC1` (racemic), the ED50 in experiment [1] (setting [7]) came out at 0.038 µmol/kg; in experiment [3] (setting [9]) it was 0.409 µmol/kg.

With `O=C(Cc1ccccc1[N+](=O)[O-])N1CCc2ccccc2C1CN1CCCC1` (racemic), the ED50 in experiment [1] (setting [7]) is greater than 21 µmol/kg.

As for `O=C(Cc1ccc(C(F)(F)F)cc1)N1CCc2ccccc2C1CN1CCCC1` (racemic), the ED50 in experiment [1] (setting [7]) stood at 0.074 µmol/kg; in experiment [3] (setting [9]), 0.467 µmol/kg; in experiment [6] (setting [8]), 0.027 µmol/kg.

Turning to `O=C(Cc1ccc(Cl)c(Cl)c1)N1CCc2ccccc2C1CN1CCCCCCC1` (racemic), the ED50 in experiment [1] (setting [7]) was greater than 22 µmol/kg.

Consider `O=C(Cc1ccc(Br)cc1)N1CCc2ccccc2C1CN1CCCC1` (racemic), for which the ED50 in experiment [1] (setting [7]) was 0.07 µmol/kg.

As to `C=CCN(C)CC1c2ccccc2CCN1C(=O)Cc1ccc(Cl)c(Cl)c1` (racemic), the figures for the ED50 in experiment [1] (setting [7]) and in experiment [3] (setting [9]) were 0.521 µmol/kg and 6.88 µmol/kg, respectively.

As to `CCCN(CCC)CC1c2ccccc2CCN1C(=O)Cc1ccc(Cl)c(Cl)c1` (racemic), the ED50 in experiment [1] (setting [7]) was greater than 23 µmol/kg.

As to `CN(CC1CC1)CC1c2ccccc2CCN1C(=O)Cc1ccc(Cl)c(Cl)c1` (racemic), in experiment [1] (setting [7]), the ED50 stood at 3.39 µmol/kg.

`CCN(CC)CC1c2ccccc2CCN1C(=O)Cc1ccc(Cl)c(Cl)c1` (racemic): the ED50 in experiment [1] (setting [7]) came out at 0.264 µmol/kg; in experiment [3] (setting [9]) it was 3.37 µmol/kg.

For the compound `O=C(Cc1ccc(Cl)c(Cl)c1)N1CCc2ccccc2C1CN1CCCCC1` (racemic), the ED50 in experiment [1] (setting [7]) was found to be 0.359 µmol/kg; in experiment [2] (setting [8]) it was 0.101 µmol/kg; in experiment [3] (setting [9]), 5.16 µmol/kg.

For the compound `O=C(Cc1cccc([N+](=O)[O-])c1)N1CCc2ccccc2C1CN1CCCC1` (racemic), the values for the ED50 in experiment [1] (setting [7]) and in experiment [3] (setting [9]) were 0.105 µmol/kg and 5.26 µmol/kg, respectively.

As for `CNCC1c2ccccc2CCN1C(=O)Cc1ccc(Cl)c(Cl)c1` (racemic), the ED50 in experiment [1] (setting [7]) is greater than 28 µmol/kg.

For the compound `CCO.CN(C)CC1c2ccccc2CCN1C(=O)Cc1ccc(Cl)c(Cl)c1.O=C(O)C(O)C(O)C(=O)O` (single isomer, unassigned; (-)), the ED50 is 0.075 µM/kg in experiment [1], 2.199 µM/kg in experiment [3] and 0.042 µM/kg in experiment [6]. In addition, the inhibition constant (Ki) in experiment [4] came out at 0.00051 µM; in experiment [5], 0.293 µM.

With `O=C(Cc1ccc(C(F)(F)F)cc1)N1CCc2ccccc2C1CN1CCCCC1` (single isomer, unassigned; (-)), the figures for the ED50 in experiment [1] (setting [7]), in experiment [3] (setting [9]) and in experiment [6] (setting [8]) were 0.168 µmol/kg, 3.84 µmol/kg and 0.06 µmol/kg, respectively. For the same compound, the Ki is 0.00062 µM in experiment [4] and 0.231 µM in experiment [5].

Take `O=C(Cc1ccc(C(F)(F)F)cc1)N1CCc2ccccc2[C@H]1CN1CCCC1` (stereo in doubt; 30): the figures for the ED50 in experiment [1], in experiment [3] (setting [9]) and in experiment [6] (setting [8]) were 0.032 µM/kg, 0.25 µmol/kg and 0.015 µmol/kg, respectively. Besides, the inhibition constant Ki in experiment [4] came out at 0.00024 µM; in experiment [5], 0.0107 µM.

Turning to `CN1CC[C@]23c4c5ccc(O)c4O[C@H]2[C@@H](O)C=C[C@H]3[C@H]1C5` [MORPHINE], the ED50 in experiment [3] (setting [9]) stood at 32.6 µmol/kg.
